Some results are limits rather than exact numbers.

Data set [1] has as its system Brain. Briefly: Biodistribution in Sprague-Dawley rat brain at 1.48 to 2.22 MBq, iv measured at 5 mins by gamma counting analysis. The class given is ADME, organism-based. The following applies: in vivo. Summed up:
(§1)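 Male Sprague-Dawley rats (250 - 400 g), tail-vein injection of 1.48 - 2.22 MBq radiotracer under 2.5% isoflurane in oxygen; n=4 per time point, euthanized at 5, 30 and 60 min p.i. Brain regions obtained by gross dissection; peripheral tissues collected. Samples weighed, gamma-counted against a diluted-injectate standard; %ID/g calculated.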

Data set [2] relates to Muscle tissue. Briefly: Biodistribution in Sprague-Dawley rat muscle at 1.48 to 2.22 MBq, iv measured at 60 mins by gamma counting analysis. The class given is ADME, organism-based. The following applies: in vivo, 1 h. In short, it runs like this: as §1
Data set [3] deals with Blood. Nature of the data set: Biodistribution in Sprague-Dawley rat blood at 1.48 to 2.22 MBq, iv measured at 30 mins by gamma counting analysis. The data set is classed as ADME, organism-based. The following applies: in vivo, 0.5 h. Summed up:
as §1

In data set [4] the test system is Brain. Nature of the data set: Biodistribution in Sprague-Dawley rat brain at 1.48 to 2.22 MBq, iv measured at 60 mins by gamma counting analysis. The data set is classed as ADME, organism-based. The following applies: in vivo, 1 h. Summed up: as §1
Data set [5] deals with Kidney. Briefly: Biodistribution in Sprague-Dawley rat kidney at 1.48 to 2.22 MBq, iv measured at 30 mins by gamma counting analysis. The class given is ADME, organism-based. The following applies: in vivo, 0.5 h. Summed up: as §1
Data set [6] concerns Liver. Nature of the data set: Biodistribution in Sprague-Dawley rat liver at 1.48 to 2.22 MBq, iv measured at 30 mins by gamma counting analysis. The data set is classed as ADME, organism-based. The following applies: in vivo, 0.5 h. Summed up: as §1
The test system of data set [7] is Bone. Nature of the data set: Biodistribution in Sprague-Dawley rat bone at 1.48 to 2.22 MBq, iv measured at 5 mins by gamma counting analysis. The class given is ADME, organism-based, Bone element. As to conditions: in vivo; call rule not given here. Summed up: as §1
In data set [8] the test system is Kidney. Nature of the data set: Biodistribution in Sprague-Dawley rat kidney at 1.48 to 2.22 MBq, iv measured at 60 mins by gamma counting analysis. The following applies: in vivo, 1 h. The data set is classed as ADME, organism-based. Summed up: as §1
The subject of data set [9] is Liver. Briefly: Biodistribution in Sprague-Dawley rat liver at 1.48 to 2.22 MBq, iv measured at 60 mins by gamma counting analysis. The class given is ADME, organism-based. The following applies: in vivo, 1 h. In short, it runs like this: as §1
In data set [10] the test system is Liver. Briefly: Biodistribution in Sprague-Dawley rat liver at 1.48 to 2.22 MBq, iv measured at 5 mins by gamma counting analysis. The data set is classed as ADME, organism-based. As to conditions: in vivo. In short, it runs like this: as §1
A further data set relates to Striatum. Briefly: Biodistribution in Sprague-Dawley rat striatum at 1.48 to 2.22 MBq, iv measured at 30 mins by gamma counting analysis. The class given is ADME, organism-based. The following applies: in vivo, 0.5 h. In short, it runs like this:
as §1

The subject of data set [11] is Brain. Nature of the data set: Biodistribution in Sprague-Dawley rat brain at 1.48 to 2.22 MBq, iv measured at 30 mins by gamma counting analysis. The class given is ADME, organism-based. As to conditions: in vivo, 0.5 h. Summed up:
as §1

The subject of data set [12] is Blood. Nature of the data set: Biodistribution in Sprague-Dawley rat blood at 1.48 to 2.22 MBq, iv measured at 5 mins by gamma counting analysis. The following applies: in vivo. The data set is classed as ADME, organism-based. Summed up: as §1
Data set [13] relates to Muscle tissue. Briefly: Biodistribution in Sprague-Dawley rat muscle at 1.48 to 2.22 MBq, iv measured at 5 mins by gamma counting analysis. As to conditions: in vivo. The data set is classed as ADME, organism-based. Summed up: as §1
Data set [14] has as its system Rattus norvegicus. Nature of the data set: Biodistribution in Sprague-Dawley rat fat tissue at 1.48 to 2.22 MBq, iv measured at 30 mins by gamma counting analysis. As to conditions: in vivo, 0.5 h. The class given is ADME, organism-based, Adipose tissue. Summed up:
as §1

The test system of data set [15] is Rattus norvegicus. Nature of the data set: Biodistribution in Sprague-Dawley rat fat tissue at 1.48 to 2.22 MBq, iv measured at 5 mins by gamma counting analysis. The following applies: in vivo. The class given is ADME, organism-based, Adipose tissue. In short, it runs like this:
as §1

For data set [16], the system named is Muscle tissue. Briefly: Biodistribution in Sprague-Dawley rat muscle at 1.48 to 2.22 MBq, iv measured at 30 mins by gamma counting analysis. The data set is classed as ADME, organism-based. As to conditions: in vivo, 0.5 h. In short, it runs like this:
as §1

Data set [17] relates to Bone. Nature of the data set: Biodistribution in Sprague-Dawley rat bone at 1.48 to 2.22 MBq, iv measured at 30 mins by gamma counting analysis. The class given is ADME, organism-based, Bone element. The following applies: in vivo, 0.5 h. Summed up: as §1
Data set [18] has as its system Rattus norvegicus. Briefly: Biodistribution in Sprague-Dawley rat fat tissue at 1.48 to 2.22 MBq, iv measured at 60 mins by gamma counting analysis. The data set is classed as ADME, organism-based, Adipose tissue. As to conditions: in vivo, 1 h. In short, it runs like this:
as §1

Data set [19] deals with Blood. Briefly: Biodistribution in Sprague-Dawley rat blood at 1.48 to 2.22 MBq, iv measured at 60 mins by gamma counting analysis. As to conditions: in vivo, 1 h. The data set is classed as ADME, organism-based. Summed up: as §1
Data set [20] relates to Bone. Nature of the data set: Biodistribution in Sprague-Dawley rat bone at 1.48 to 2.22 MBq, iv measured at 60 mins by gamma counting analysis. The data set is classed as ADME, organism-based, Bone element. The following applies: in vivo, 1 h. Summed up:
as §1

For data set [21], the system named is Kidney. Briefly: Biodistribution in Sprague-Dawley rat kidney at 1.48 to 2.22 MBq, iv measured at 5 mins by gamma counting analysis. The data set is classed as ADME, organism-based. The following applies: in vivo. In short, it runs like this:
as §1

The target of data set [22] is 3',5'-cyclic-AMP phosphodiesterase 4B (Homo sapiens, UniProt Q07343). Nature of the data set: Inhibition of recombinant human PDE4B assessed as reduction of [3H]-cAMP hydrolysis preincubated for 5 mins followed by [3H]-cAMP addition measured after 20 mins by scintillation proximity assay. Summed up:
(§2)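 Recombinant human PDE with [3H]cAMP scintillation proximity assay. Enzyme used at a level within the linear range. Inhibitor (DMSO serial dilutions) plus enzyme held 5 min on ice, then [3H]cAMP added at 1/3 Km (1.48 kBq/mL), 20 min on ice (~30% turnover). Stopped with yttrium silicate SPA beads; settled 1.5 h at rt and counted. IC50 from one-site nonlinear fit, at least two independent runs, ± SD.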

The species named for data set [23] is Homo sapiens. Briefly: Selectivity ratio of IC50 for recombinant human PDE3A to IC50 for recombinant human PDE10A.
Data set [24] concerns the target cGMP-inhibited 3',5'-cyclic phosphodiesterase 3A (Homo sapiens, UniProt Q14432). Briefly: Inhibition of recombinant human PDE3A assessed as reduction of [3H]-cAMP hydrolysis preincubated for 5 mins followed by [3H]-cAMP addition measured after 20 mins by scintillation proximity assay. In short, it runs like this:
as §2

Data set [25] is filed under the species Homo sapiens. Nature of the data set: Selectivity ratio of IC50 for recombinant human PDE4B to IC50 for recombinant human PDE10A.
The species named for data set [26] is Homo sapiens. Briefly: Selectivity ratio of IC50 for recombinant human PDE3B to IC50 for recombinant human PDE10A.
For data set [27], the species on record is Homo sapiens. Briefly: Selectivity ratio of IC50 for recombinant human PDE4A to IC50 for recombinant human PDE10A.
The target of data set [28] is cGMP-inhibited 3',5'-cyclic phosphodiesterase 3B (Homo sapiens, UniProt Q13370). Briefly: Inhibition of recombinant human PDE3B assessed as reduction of [3H]-cAMP hydrolysis preincubated for 5 mins followed by [3H]-cAMP addition measured after 20 mins by scintillation proximity assay. Summed up: as §2
The target of data set [29] is 3',5'-cyclic-AMP phosphodiesterase 4A (Homo sapiens, UniProt P27815). Nature of the data set: Inhibition of recombinant human PDE4A assessed as reduction of [3H]-cAMP hydrolysis preincubated for 5 mins followed by [3H]-cAMP addition measured after 20 mins by scintillation proximity assay. In short, it runs like this:
as §2

In data set [30] the target is cAMP and cAMP-inhibited cGMP 3',5'-cyclic phosphodiesterase 10A (Homo sapiens, UniProt Q9Y233). Nature of the data set: Inhibition of recombinant human PDE10A assessed as reduction of [3H]-cAMP hydrolysis preincubated for 5 mins followed by [3H]-cAMP addition measured after 20 mins by scintillation proximity assay. In short, it runs like this: as §2
Sequence of cAMP and cAMP-inhibited cGMP 3',5'-cyclic phosphodiesterase 10A (Q9Y233 whole entry): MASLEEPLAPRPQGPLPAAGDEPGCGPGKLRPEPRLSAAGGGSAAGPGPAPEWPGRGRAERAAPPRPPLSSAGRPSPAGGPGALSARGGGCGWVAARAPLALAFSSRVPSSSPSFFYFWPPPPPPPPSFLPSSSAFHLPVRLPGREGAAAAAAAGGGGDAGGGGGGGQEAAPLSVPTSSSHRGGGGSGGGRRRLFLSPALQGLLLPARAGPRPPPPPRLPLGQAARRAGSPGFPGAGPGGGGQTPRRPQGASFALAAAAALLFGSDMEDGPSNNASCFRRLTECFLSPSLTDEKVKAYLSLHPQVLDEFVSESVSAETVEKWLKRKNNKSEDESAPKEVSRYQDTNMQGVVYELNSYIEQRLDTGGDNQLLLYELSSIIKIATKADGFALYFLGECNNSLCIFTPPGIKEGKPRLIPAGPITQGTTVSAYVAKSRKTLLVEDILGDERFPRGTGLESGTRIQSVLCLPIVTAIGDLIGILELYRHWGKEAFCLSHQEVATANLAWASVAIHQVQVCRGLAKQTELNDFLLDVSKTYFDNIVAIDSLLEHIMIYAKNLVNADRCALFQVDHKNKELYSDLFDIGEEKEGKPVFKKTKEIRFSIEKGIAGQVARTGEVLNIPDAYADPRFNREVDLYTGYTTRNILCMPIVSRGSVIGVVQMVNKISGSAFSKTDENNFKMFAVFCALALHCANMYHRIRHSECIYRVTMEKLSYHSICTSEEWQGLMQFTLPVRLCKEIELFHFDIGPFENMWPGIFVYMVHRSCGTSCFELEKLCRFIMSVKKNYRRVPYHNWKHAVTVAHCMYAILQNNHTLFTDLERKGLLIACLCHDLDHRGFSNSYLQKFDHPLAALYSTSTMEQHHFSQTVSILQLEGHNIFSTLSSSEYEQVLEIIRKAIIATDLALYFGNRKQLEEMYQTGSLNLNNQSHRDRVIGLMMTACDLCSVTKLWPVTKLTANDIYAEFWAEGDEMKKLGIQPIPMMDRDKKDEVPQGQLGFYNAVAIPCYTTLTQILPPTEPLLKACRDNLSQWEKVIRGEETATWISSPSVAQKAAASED

Sequence of cGMP-inhibited 3',5'-cyclic phosphodiesterase 3B (Q13370 whole entry): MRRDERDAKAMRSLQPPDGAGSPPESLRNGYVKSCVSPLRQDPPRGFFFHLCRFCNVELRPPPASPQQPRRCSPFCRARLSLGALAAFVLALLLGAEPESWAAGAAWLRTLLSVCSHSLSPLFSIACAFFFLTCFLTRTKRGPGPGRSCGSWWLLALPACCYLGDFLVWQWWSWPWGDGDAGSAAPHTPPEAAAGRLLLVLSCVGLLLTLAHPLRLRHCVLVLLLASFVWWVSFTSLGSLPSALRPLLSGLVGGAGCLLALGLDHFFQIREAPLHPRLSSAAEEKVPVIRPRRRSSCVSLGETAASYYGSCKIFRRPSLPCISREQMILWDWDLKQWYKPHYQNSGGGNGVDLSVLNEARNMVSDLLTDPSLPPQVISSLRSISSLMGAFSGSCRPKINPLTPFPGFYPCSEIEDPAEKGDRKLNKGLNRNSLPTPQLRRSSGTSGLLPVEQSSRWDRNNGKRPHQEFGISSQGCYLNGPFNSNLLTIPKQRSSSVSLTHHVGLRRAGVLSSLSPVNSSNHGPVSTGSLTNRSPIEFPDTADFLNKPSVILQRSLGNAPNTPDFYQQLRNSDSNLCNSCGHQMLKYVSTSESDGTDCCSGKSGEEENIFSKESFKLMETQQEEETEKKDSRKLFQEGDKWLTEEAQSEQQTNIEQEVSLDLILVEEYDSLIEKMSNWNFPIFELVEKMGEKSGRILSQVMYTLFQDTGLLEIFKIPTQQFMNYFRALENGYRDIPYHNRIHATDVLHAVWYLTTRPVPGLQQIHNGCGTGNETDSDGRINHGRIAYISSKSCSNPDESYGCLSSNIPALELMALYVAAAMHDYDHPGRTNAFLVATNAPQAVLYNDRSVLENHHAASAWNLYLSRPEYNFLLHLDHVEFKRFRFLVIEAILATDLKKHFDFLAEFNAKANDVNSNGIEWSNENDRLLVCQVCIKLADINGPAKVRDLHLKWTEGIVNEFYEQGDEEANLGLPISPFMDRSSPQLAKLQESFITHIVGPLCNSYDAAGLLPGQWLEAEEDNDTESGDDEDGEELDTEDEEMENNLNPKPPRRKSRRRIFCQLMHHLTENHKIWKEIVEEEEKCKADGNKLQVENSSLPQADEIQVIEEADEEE
Sequence of cGMP-inhibited 3',5'-cyclic phosphodiesterase 3A (Q14432 whole entry): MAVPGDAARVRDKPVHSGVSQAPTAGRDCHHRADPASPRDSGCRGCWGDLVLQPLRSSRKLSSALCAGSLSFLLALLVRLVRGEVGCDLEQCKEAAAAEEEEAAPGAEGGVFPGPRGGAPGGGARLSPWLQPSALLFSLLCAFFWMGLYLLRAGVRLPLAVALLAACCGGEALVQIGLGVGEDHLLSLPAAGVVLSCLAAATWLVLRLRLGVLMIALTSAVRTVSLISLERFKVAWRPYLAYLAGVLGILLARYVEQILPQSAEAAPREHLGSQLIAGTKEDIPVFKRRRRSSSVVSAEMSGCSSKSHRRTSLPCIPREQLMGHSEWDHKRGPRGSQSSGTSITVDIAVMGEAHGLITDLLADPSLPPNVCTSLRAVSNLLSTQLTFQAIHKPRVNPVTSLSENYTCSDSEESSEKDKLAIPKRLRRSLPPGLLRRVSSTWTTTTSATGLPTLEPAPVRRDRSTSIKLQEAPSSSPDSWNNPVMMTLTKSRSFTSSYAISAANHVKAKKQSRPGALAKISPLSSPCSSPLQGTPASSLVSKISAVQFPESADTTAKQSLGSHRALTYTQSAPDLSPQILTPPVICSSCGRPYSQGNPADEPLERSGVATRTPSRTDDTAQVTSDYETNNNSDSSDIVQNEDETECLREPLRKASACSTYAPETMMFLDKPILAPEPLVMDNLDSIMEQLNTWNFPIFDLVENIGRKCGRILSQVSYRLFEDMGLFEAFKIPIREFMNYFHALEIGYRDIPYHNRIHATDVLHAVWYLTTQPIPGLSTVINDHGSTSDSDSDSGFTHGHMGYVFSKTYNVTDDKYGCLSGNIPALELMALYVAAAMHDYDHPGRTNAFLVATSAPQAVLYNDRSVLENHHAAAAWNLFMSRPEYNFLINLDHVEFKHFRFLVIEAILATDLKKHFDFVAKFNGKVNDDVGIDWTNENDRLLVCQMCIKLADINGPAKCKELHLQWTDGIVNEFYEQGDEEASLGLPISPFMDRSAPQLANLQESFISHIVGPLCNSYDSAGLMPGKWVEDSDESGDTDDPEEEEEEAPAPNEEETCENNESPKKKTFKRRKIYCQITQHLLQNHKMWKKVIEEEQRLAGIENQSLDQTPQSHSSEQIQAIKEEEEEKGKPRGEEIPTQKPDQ
Sequence of 3',5'-cyclic-AMP phosphodiesterase 4A (P27815 whole entry): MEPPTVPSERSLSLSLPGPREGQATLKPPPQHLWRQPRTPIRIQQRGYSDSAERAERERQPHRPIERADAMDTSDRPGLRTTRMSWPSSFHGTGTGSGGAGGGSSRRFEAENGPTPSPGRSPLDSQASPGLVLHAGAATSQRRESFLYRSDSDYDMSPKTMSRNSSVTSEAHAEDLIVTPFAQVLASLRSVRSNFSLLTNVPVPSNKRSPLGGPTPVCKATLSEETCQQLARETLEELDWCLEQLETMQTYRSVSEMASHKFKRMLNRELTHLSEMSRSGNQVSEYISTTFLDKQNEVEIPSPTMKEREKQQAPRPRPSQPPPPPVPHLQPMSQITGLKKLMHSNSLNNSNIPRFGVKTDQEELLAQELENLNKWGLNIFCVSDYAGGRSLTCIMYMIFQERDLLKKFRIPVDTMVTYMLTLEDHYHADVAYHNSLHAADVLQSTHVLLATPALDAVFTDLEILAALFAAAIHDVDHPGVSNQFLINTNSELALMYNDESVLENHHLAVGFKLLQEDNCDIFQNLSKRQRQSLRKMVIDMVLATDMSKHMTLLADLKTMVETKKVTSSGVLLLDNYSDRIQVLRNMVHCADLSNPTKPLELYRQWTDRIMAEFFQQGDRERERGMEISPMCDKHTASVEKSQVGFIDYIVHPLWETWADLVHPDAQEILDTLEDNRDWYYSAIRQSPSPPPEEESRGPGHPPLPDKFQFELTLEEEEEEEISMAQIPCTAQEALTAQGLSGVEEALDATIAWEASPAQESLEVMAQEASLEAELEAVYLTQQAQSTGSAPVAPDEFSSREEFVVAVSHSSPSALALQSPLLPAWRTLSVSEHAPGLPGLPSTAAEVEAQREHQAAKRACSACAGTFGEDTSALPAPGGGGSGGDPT
Sequence of 3',5'-cyclic-AMP phosphodiesterase 4B (Q07343 whole entry): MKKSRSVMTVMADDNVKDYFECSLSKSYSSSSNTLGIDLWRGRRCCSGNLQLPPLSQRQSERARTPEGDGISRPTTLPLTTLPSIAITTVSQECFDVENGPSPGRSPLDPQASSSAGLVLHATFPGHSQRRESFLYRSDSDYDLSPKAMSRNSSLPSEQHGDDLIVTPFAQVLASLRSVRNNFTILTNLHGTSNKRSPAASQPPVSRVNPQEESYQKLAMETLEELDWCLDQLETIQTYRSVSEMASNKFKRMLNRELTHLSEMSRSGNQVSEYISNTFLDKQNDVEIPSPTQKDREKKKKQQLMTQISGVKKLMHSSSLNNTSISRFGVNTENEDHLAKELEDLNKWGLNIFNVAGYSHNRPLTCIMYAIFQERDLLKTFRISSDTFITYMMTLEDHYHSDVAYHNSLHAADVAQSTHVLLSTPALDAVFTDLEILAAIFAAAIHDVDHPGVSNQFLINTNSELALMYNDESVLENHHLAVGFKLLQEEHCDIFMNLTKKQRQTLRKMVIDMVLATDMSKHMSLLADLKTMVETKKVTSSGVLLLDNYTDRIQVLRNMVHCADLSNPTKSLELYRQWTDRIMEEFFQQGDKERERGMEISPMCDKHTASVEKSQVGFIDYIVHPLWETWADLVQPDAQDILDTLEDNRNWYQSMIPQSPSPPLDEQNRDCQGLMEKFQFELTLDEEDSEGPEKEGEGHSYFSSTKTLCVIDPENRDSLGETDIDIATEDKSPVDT

For the compound `Cn1cc(-c2ccncc2)c(-c2ccc(OCc3cc(OCCOCCOCC[18F])c4ccccc4n3)cc2)n1`, the Drug uptake was found to be 0.353 % ID/g in the data set on Brain [1]; 0.379 % ID/g in the data set with Muscle tissue [2]; 0.771 % ID/g in the data set on Blood [3]; 0.421 % ID/g in the data set with Brain [4]; 1.793 % ID/g in the data set on Kidney [5]; 1.53 % ID/g with Liver [6]. For the same compound, the Drug uptake in the data set on Bone [7] is on record as 0.487 % ID/g; in the data set on Kidney [8], 1.037 % ID/g; with Liver [9] it was 0.527 % ID/g; in the data set with Liver [10], 4.74 % ID/g; with Striatum, “Active”; in the data set on Brain [11], 0.509 % ID/g. In addition, the Drug uptake with Blood [12] turned out to be 0.699 % ID/g; in the data set on Muscle tissue [13] it was 0.419 % ID/g; with Rattus norvegicus [14] it was 0.254 % ID/g; in the data set with Rattus norvegicus [15] it was 0.225 % ID/g; with Muscle tissue [16], 0.488 % ID/g; in the data set with Bone [17], 0.441 % ID/g. For the same compound, the Drug uptake came to 0.123 % ID/g with Rattus norvegicus [18], 0.646 % ID/g with Blood [19], 0.49 % ID/g in the data set on Bone [20] and 5.969 % ID/g in the data set on Kidney [21].

Turning to `Cn1cc(-c2ccncc2)c(-c2ccc(OCc3cc(COCC[18F])c4ccccc4n3)cc2)n1`, the Drug uptake in the data set with Brain [1] is given as 0.213 % ID/g; with Muscle tissue [2] it was 0.228 % ID/g; with Blood [3], 0.424 % ID/g; with Brain [4], 0.343 % ID/g; in the data set with Kidney [5], 0.632 % ID/g; in the data set on Liver [6], 0.987 % ID/g. In addition, the Drug uptake is reported as 0.133 % ID/g in the data set with Bone [7]; 0.485 % ID/g in the data set on Kidney [8]; 0.554 % ID/g with Liver [9]; 3.99 % ID/g with Liver [10]; “Active” with Striatum; 0.353 % ID/g in the data set on Brain [11]. Further, the Drug uptake in the data set on Blood [12] worked out at 0.44 % ID/g; in the data set with Muscle tissue [13], 0.155 % ID/g; in the data set on Rattus norvegicus [14], 0.139 % ID/g; in the data set on Rattus norvegicus [15], 0.139 % ID/g; with Muscle tissue [16], 0.265 % ID/g; with Bone [17] it was 0.17 % ID/g. Moreover, the Drug uptake with Rattus norvegicus [18] is listed as 0.066 % ID/g; in the data set on Blood [19], 0.401 % ID/g; in the data set on Bone [20], 0.337 % ID/g; with Kidney [21], 0.981 % ID/g.

`Cn1cc(-c2ccncc2)c(-c2ccc(OCc3cc(CF)c4ccccc4n3)cc2)n1`: the IC50 in data set [22] was 3.8 µM; in data set [24], 7.71 µM; in data set [28] it was 5.68 µM; in [29] it was 4.09 µM; in [30], 0.00068 µM. Besides, the Ratio IC50 in the data set listed under Homo sapiens [23], in the data set filed under Homo sapiens [25], in the data set listed under Homo sapiens [26] and in the data set filed under Homo sapiens [27] was more than 210 each time.

For the origin of these results see ChEMBL document CHEMBL3627597, “Synthesis of Fluorine-Containing Phosphodiesterase 10A (PDE10A) Inhibitors and the In Vivo Evaluation of F-18 Labeled PDE10A PET Tracers in Rodent and Nonhuman Primate” (J Med Chem, 2015).
